Source: PubChem BioAssay
LEDGF integ inh: blocks HIV-1 LEDGF/p75-dependent DNA integration. TR-FRET IN-LEDGF/p75 DNA integration, Eu/Cy5. inhibition, % at 3.7 µM. actives 0.64% (n = 370,000). AID 743269;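 active = inhibition above the screen-wide mean plus 3 SD, cut at about 13% in these data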;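 note: signal is the Cy5 over europium emission ratio at 671 and 618 nm; 0% = plate median of compound wells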
DAGLB inhibitor: blocks human DAGLB lipase activity. Q8NCG7. HEK293T DAGLB membrane lysate, EnzChek fluorogenic substrate. inhibition, % at 5.17 µM. actives 0.059% (n = 340,000). AID 504411; in the data active = inhibition above about 34%;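 note: 0% = enzyme with vehicle and 100% = wells lacking enzyme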
mABHD4 FP: ABHD4 (mouse) inhibition, primary FP screen | purified mABHD4, FP-Rh probe fluorescence polarization | AID 720543 | actives 0.54% (n = 370,000) | inhibition, % at 8.92 µM;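 active = inhibition exceeding the mean over every tested compound plus 3 SD, cut at about 30% in these data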;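 note: 0% = plate median of compound wells and 100% = S159A mutant with DMSO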
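Assay system: mABHD4 protein; medium: HEPES pH 7.0, NaCl, Pluronic buffer; dosing: 8.92 µM, single dose; schedule: 45 min + 60 min at 25 °C; signal: FP readout, ex 525 nm / em 598 nm; read-out: normalized percent inhibition of probe labeling; repeats: single replicate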
PRMT1 inh: blocks human protein arginine methyltransferase 1 | Q99873 | recombinant PRMT1, activity-based probe fluorescence polarization | inhibition, % at 2.79 µM | actives 1.3% (n = 370,000) | AID 652257;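 active = inhibition above about 21% made by adding two undisclosed values, limit read from the data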
rCAG binder: molecules binding r(CAG) RNA repeats. r(CAG) RNA repeat, TO-PRO-1 dye displacement fluorescence. inhibition, % at 3 µM. actives 1.3% (n = 370,000). AID 651821;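 active = inhibition above the plate cutoff, the mean of all test compounds on that plate plus 3 SD, cut at about 35% in these data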;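 note: 0% = DMSO alone and 100% = 100 µM mitoxantrone as full dye displacement; higher means more dye released from RNA so lower well fluorescence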
HTRA1 inh: inhibitors of human serine peptidase HTRA1. inhibition, % at 5.96 µM. Q92743. recombinant HTRA1, FP-rhodamine activity-based probe, fluorescence polarization. AID 504803. actives 0.5% (n = 340,000); in the data active = inhibition above about 36%;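 note: 0% = enzyme with DMSO and 100% = wells lacking enzyme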
Target sequence (Q92743 whole entry, looked up): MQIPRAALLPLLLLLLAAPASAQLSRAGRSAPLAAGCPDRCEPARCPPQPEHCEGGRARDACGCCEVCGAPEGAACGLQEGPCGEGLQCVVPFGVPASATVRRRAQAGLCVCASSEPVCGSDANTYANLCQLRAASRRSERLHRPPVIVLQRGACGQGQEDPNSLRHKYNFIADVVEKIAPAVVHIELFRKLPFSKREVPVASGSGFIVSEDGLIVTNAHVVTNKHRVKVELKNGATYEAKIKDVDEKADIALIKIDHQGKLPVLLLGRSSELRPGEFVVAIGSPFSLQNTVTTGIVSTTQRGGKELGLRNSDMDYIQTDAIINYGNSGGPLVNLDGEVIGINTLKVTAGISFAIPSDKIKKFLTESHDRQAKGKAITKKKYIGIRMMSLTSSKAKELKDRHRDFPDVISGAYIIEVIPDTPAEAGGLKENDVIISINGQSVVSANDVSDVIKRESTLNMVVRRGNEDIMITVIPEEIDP
PRMT1 inh conf: confirmation of human PRMT1 inhibitors | shares compounds with PRMT1 inh | recombinant His-PRMT1, activity-based probe fluorescence polarization | inhibition, % at 2.79 µM | actives 42% (n = 3,300) | AID 687036;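 active = mean inhibition across replicates above the hit cutoff derived for the earlier primary screen, cut at about 22% in these data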
The depositor's hits bear a star; . = no result shown. Rows were chosen to be rich in hits. Some 3.2% of all compounds tested hit in one or more screens of this group.

SMILES	LEDGF integ inh	DAGLB inhibitor	mABHD4 FP	PRMT1 inh	rCAG binder	HTRA1 inh	PRMT1 inh conf
O=C1N=c2ccccc2=C1c1sc(=S)n(NC(=O)c2cccc(O)c2)c1O	1	3	26	3	11	0	.
O=C(O)C1=CC[C@@H](c2ccc(Cl)cc2)N(S(=O)(=O)c2ccc(Cl)cc2)[C@H]1c1cccc(Cl)c1	-3	0	1	1	14	-18	.
COc1ccc(C2C(C(=O)c3cccs3)=C(O)C(=O)N2c2nnc(C)s2)cc1OC (configuration not stated)	.	-7	.	.	.	-8	.
CNc1ccc(S(=O)(=O)NCC(=O)NCCCc2ccccc2)cc1[N+](=O)[O-]	-1	4	8	27*	-2	2	34*
CCCc1cc(=O)[nH]c(SCC(=O)Nc2c(C)cccc2C)n1	.	-4	.	.	.	6	.
O=C(c1ccco1)N1CCN(C(=O)c2ccccc2OCc2ccccc2)CC1	6	0	-4	-5	3	3	.
Cc1ccc(/C=C2/NC(=O)N(Cc3ccc(Br)cc3)C2=O)o1	-2	8	16	80*	19	4	10
Nc1c(C(=O)N2CCOCC2)sc2nc(N3CCOCC3)c3c(c12)CCCC3	-5	2	8	34*	-3	1	12
CC(C)(C)c1csc(N/N=C/c2ccc(O)cc2)n1	3	3	11	2	14	25	.
Nc1c(S(=O)(=O)c2ccccc2)c2nc3ccccc3nc2n1Cc1ccco1	3	-5	-14	33*	12	-6	2
COC(=O)Nc1ccc(SCC(=O)c2ccc(Cl)cc2)cc1	5	-2	-23	69*	2	-22	55*
O=C(NCc1cccs1)C(=O)NCC(c1ccco1)N1CCN(c2ccccc2F)CC1 (configuration not stated)	-6	-3	-1	3	-7	-3	.
O=C(O)CCc1ccc(-c2ccc(Br)cc2)n1CC(=O)O	9	4	-3	8	16	-8	.
COc1ccc(C(=O)N2CCN(c3ccc(C)cc3C)CC2)cc1OC	-3	-3	-3	11	-1	4	.
Cc1ccc(CNS(=O)(=O)c2cc3c4c(c2)CCN4C(=O)CC3)cc1	8	2	-2	-4	3	5	.
O=C(CN1C(=O)CC(c2ccco2)Sc2ccccc21)Nc1ccccc1F (configuration not stated)	9	3	3	58*	24	-10	19
CCOCC(=O)Nc1cc(S(=O)(=O)N2CCOCC2)ccc1N1CCCCC1	8	-1	-2	41*	3	-1	7
O=C(CCC(=O)c1cccs1)NCCc1ccc(F)cc1	0	0	2	26*	9	-21	-2
NC(=O)c1ccc(-n2c(CCC(=O)O)ccc2-c2cccs2)cc1	1	1	5	45*	3	3	14
O=C1OCCC1Sc1nnc(-c2cccs2)n1Cc1ccccc1 (configuration not stated)	.	-3	.	.	.	-6	.
Cc1cc(SCNC(=O)c2ccccc2)ncn1	-5	-4	2	71*	0	3	7
COC(=O)Cc1[nH]n(-c2ccccc2)c(=O)c1C=Nc1ccc(C)cc1	-5	-1	0	1	0	-5	.
CC1CC(C)CN(S(=O)(=O)c2ccc(NN)nc2)C1 (configuration not stated)	0	0	-1	0	2	4	.
Cc1ccccc1-n1c(SCc2c(C)noc2C)nnc1-c1cccnc1	-2	-4	0	28*	18	-1	13
O=C(CC(Sc1ccccc1)c1cccs1)c1ccco1 (configuration not stated)	0	-1	2	80*	-3	-12	83*
SMILES	LEDGF integ inh	DAGLB inhibitor	mABHD4 FP	PRMT1 inh	rCAG binder	HTRA1 inh	PRMT1 inh conf
Cc1ccc(C(=O)/C=C\C(=O)c2ccc(C)cc2)cc1	2	-4	1	40*	3	-1	57*
Cc1cccc(C)c1NC(=O)/C(=C/c1ccco1)c1ccccc1	3	-6	3	26*	-1	0	4
CCOC(=O)Cc1csc(NC(=O)c2sc3nc4cc(C)ccc4cc3c2N)n1	6	-9	28	5	16	-6	.
COc1cc(O)c(C=NN2C(=O)CSC2=S)c(OC)c1	-1	6	27	27*	12	3	32*
CCc1ccc(-c2csc3[n+]2CCN3C(C)=O)cc1	0	-9	-13	72*	5	-3	46*
Cc1ccc(N=c2ssnc2Cl)cc1	1	-1	7	70*	-2	11	89*
Cc1ccc(NC(=O)c2cc(N3C(=O)C=CC3=O)ccc2N2CCOCC2)cc1	-9	6	2	91*	6	-11	89*
CCc1cc2c(=O)n(Cc3ccco3)c(SCc3c(C)noc3C)nc2s1	6	-1	-5	53*	7	-37	8
CCCCCNC(=O)C(c1ccc(OC)cc1)n1c(=O)c(-c2ccco2)nc2ccccc21 (configuration not stated)	4	.	-10	28*	32	.	14
CC(=O)NC(c1ccco1)c1ccc2cccnc2c1O (configuration not stated)	.	2	.	.	.	19	.
Cc1cc(NCc2ccccn2)n2nc(C)c(-c3ccc(Cl)cc3)c2n1	-1	-7	23	5	-1	16	.
O=C1CCN(Cc2ccccc2)C(=O)N1	-4	0	1	0	2	2	.
CCC1CCCCN1C(=O)c1sc2nc(C)nc(N(CC)CC)c2c1C (configuration not stated)	-1	-3	9	-2	-9	-2	.
Cc1nn(C)c(C)c1/C=C/C(=O)c1ccccc1	-1	1	-6	-3	-3	4	.
CCCc1cnc(N2CCN(C(=O)c3ccccc3)CC2)nc1	1	-10	9	2	-4	3	.
NNc1nc2ccccc2nc1C(F)(F)F	3	0	1	18	-1	-6	.
N#CC1=C(SCC(=O)c2ccccc2)NC2=C(C(=O)CCC2)C1c1ccco1 (configuration not stated)	6	0	13	35*	18	-6	3
COC(=O)[C@]12C[C@H](CC(=O)NCc3cccc4ccccc34)C(=O)N(Cc3ccc(Cl)cc3Cl)C1=C[C@H](COCc1ccccc1)O[C@@H]2C	-2	.	-10	68*	12	.	1
